About 1,200 (48%) of roughly 2,500 compounds were called active. The set was probably picked from earlier hits. The list shows a part of the results. Values without a mark were called inactive.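 Rule for the calls: active = mean activation above the low control average plus 3 SD, as set in the primary screen (cut at about 12% in these data); inactive = the rest.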

This note sets out measurements from PubChem BioAssay AID504383 (The Scripps Research Institute Molecular Screening Center, 2011).

The target of the experiment is Troponin I, cardiac muscle (Homo sapiens) + Troponin T, cardiac muscle (Homo sapiens) + Troponin C, slow skeletal and cardiac muscles (Homo sapiens) (UniProt P19429+P45379+P63316). Description: calcium sensitizers of cardiac thin filaments – biochemical, IANBD-TnC fluorescence, triplicate, confirmation (AID 504383).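 Note: 0% = DMSO at 0.472 mM calcium and 100% = DMSO at 2.9 mM calcium.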 Conditions: IANBD-labeled cardiac RTF, Ca2+ sensitivity fluorescence; at 7.2 µM; active compounds read high; scaled from EC20 to saturating calcium; tested at EC20 calcium, 0.472 mM. In a few lines: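 Material: labelled regulated thin filaments; Reagent: 0.472 mM calcium; Incubation: 15 min compound incubation with filaments at 25 °C; Detection: filament fluorescence intensity; Evaluation: fluorescence increase normalised to calcium controls; Benchmarks: low control EC20 calcium, high control EC100 calcium.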
As for `O=C1/C(=C\c2c(NCCOCCO)nc3ccccn3c2=O)SC(=S)N1Cc1ccco1`, the activation is 92.6% (active).
With `CCN(CC)c1ccc(/C=C2/C(=O)c3ccc(C(=O)O)cc3C2=O)cc1` the figure was 21.9% (active); with `CCOCCn1c(CN2CCN(CC)CC2)nc2c1c(=O)n(C)c(=O)n2C`, 66% (active); with `C=CC[C@@H](CC(=O)N(CCO)Cc1ccccc1)C(=O)N[C@@H](COC(=O)[C@@H](CC=C)Cc1ccc(F)cc1)Cc1ccccc1`, 0.1%.
To `COc1ccccc1-c1sc2ccccc2c1-c1ccc(Br)nc1` belongs -1.06%; to `CCN1C(=O)/C(=C/N2CCc3ccccc32)SC1=S`, 50% (active).
To `O=C(Nc1ccc(S(=O)(=O)Nc2ncccn2)cc1)C1CC(=O)N(c2ccccc2)C1` (configuration not stated) belongs 0.68%; to `CCCC(=O)Nc1ccc(-c2cnc(-c3ccc(NC(=O)CCC)cc3)nc2)cc1`, 13.5% (active); to `S=C(NC1CC1)NC1CCCc2ccccc21` (configuration not stated), 7.09%.
`CN(C(=O)C1CCC1C(=O)O)c1nc(-c2ccc(Cl)s2)cs1` (configuration not stated): the activation was 176% (active).
With `O=C1c2ccccc2-c2onc3c(N4CCN(CCO)CC4)cc(N4CCN(C(=O)c5ccco5)CC4)c1c23` the figure was 7.32%; with `NC(=O)C1CCN(c2ccc3c(c2)S(=O)(=O)c2ccccc2C3=O)CC1`, 5.74%.
As to `COC(=O)C1=C(CSc2nc3c(cc2C#N)CN(C)CC3)OC(N)=C(C#N)C1c1ccccc1F` (configuration not stated), the activation is 10.6%.
With `CC(=O)c1ccc(C(=O)Nc2sc3c(c2C(N)=O)CCN(Cc2ccccc2)C3)cc1` the figure was 2.38%; with `CCN1CC=C2C(C#N)=C(N)C(C#N)(C#N)C(c3cc(Cl)ccc3Cl)C2C1` (configuration not stated), 253% (active).
As to `CC(=O)c1cc2c(cc1N/C(=N/S(=O)(=O)c1ccc(Br)cc1)c1ccccc1)OCO2`, the activation was 5.61%.
To `O=c1oc2c(O)cccc2cc1-c1nc2ccccc2[nH]1` belongs 8.93%; to `CN1C/C(=C\c2ccc(N3CCOCC3)cc2)C(=O)/C(=C/c2ccc(N3CCOCC3)cc2)C1`, 11.8% (active); to `O=C1S/C(=C\c2ccc(N3CCOCC3)o2)C(=O)N1Cc1c(F)cccc1Cl`, 788% (active).
With `COC(=O)CCCNC(=O)CCc1nnc(-c2ccc(-c3ccccc3)cc2)o1` the figure was 10.8%.
Consider `O=C(NCc1ccco1)C1CC(c2c(Cl)cccc2Cl)=NO1` (configuration not stated), for which the activation is 0.26%.
With `CCN(CC)c1ccc(/C=C2\C(=O)c3ccc(C(=O)O)cc3C2=O)cc1` the figure was 28.1% (active).
On to `O=S(=O)([N-]c1nc2ccccc2nc1-[n+]1ccc(-c2ccncc2)cc1)c1ccccc1`, for which the activation is 4.89%.
To `Cc1cc(/C=C2\SC(=S)N(Cc3ccco3)C2=O)c(C)n1-c1cccnc1` belongs 48.4% (active); to `Cc1ccc(S(=O)(=O)Nc2ccc3ncccc3c2[N+](=O)[O-])cc1`, 11.6%; to `CCN1/C(=C/C=C2/SC(=Nc3cccc4ncccc34)N(C)C2=O)Sc2ccccc21`, 28.3% (active).
`O=C(C1=NN(c2ccccc2)C2C(=O)N(c3ccc(Cl)cc3)C(=O)C12)c1ccccc1` (configuration not stated): the activation is 2.79%.
With `COc1cc(/C=C2\N=C3CCCCCN3C2=O)ccc1O` the figure was 4.57%; with `CC1(C)CC(=O)C2=C(C1)OC(N)=C(C#N)C21CCN(Cc2ccccc2)CC1`, 12.4% (active); with `CCN1C(=O)/C(=C/C=C2/SCCN2C)SC1=S`, 42.9% (active).
With `COc1ccc(/C(C)=N/N2C(=O)c3ccccc3NC2c2ccc(O)c(OC)c2)cc1` (configuration not stated) the figure was 9.34%; with `Cc1nc(-n2[nH]c3c(c2=O)CCCC3)[nH]c(=O)c1Cc1ccccc1`, 28% (active).
As to `CC1(C)CC(=O)C2=C(C1)OC(N)=C(C#N)[C@@H]2c1ccccc1[N+](=O)[O-]`, the activation is 22% (active).
`COc1cccc(/C=C/C(=C2\C(=O)N(c3ccccc3)N=C2C)c2ccc(Br)cc2)c1OC`: the activation is 4.48%.
In the case of `C=C(C)c1cccc(C(C)(C)NC(=O)Nc2cccnc2)c1`, the activation was 15.5% (active).
To `N#C/C(=C/c1ccc(N2CCCCC2)o1)C(=O)NCCc1c[nH]c2ccccc12` belongs 40.9% (active).
Consider `N#Cc1ccccc1OCC(=O)OCC(=O)c1ccc2c(c1)NC(=O)CO2`, for which the activation is 21.9% (active).
With `COc1ccc(O)c(/C=C2/SC(=S)N(Cc3ccccc3)C2=O)c1` the figure was 0.43%; with `Cc1cc(NS(C)(=O)=O)c(=O)n(Cc2cccc(F)c2)c1`, 0.31%; with `CN1CCC(N(CCc2ccccc2)C(=O)CCC(=O)O)CC1`, 146% (active).
Consider `Cc1c(Cl)c([N+](=O)[O-])nn1CC(=O)N1CCN(C23CC4CC(CC(C4)C2)C3)CC1`, for which the activation is 12% (active).
To `O=C1c2cccc3c(N4CCCCC4)ccc(c23)C(=O)N1c1ccc(O)cc1` belongs 10.7%.
Regarding `COc1ccccc1NS(=O)(=O)c1cc(C(=O)NCCN2CCOCC2)ccc1Cl`, the activation is 2.55%.
On to `C=CCNC(=O)NC(=O)COC(=O)CC(NC(N)=O)c1ccc(Cl)cc1` (configuration not stated), for which the activation is 154% (active).
With `O=C(NCc1ccco1)/C(=C\c1ccco1)NC(=O)c1ccc(Br)o1`, the activation was 72.9% (active).
To `O=C(CSc1nnc(-c2ccco2)o1)NC1CCCCC1` belongs 6.06%.
Regarding `COC1=C/C(=C/c2c(N)n3cc(C)sc3nc2=O)C=CC1=O`, the activation was 4.28%.
With `Cc1cccc(N=Nc2c(O)[nH]c3ccc(F)cc23)c1` the figure was 7.58%; with `CCCN(CCC)S(=O)(=O)c1ccc(C(=O)OCCN2C(=O)c3cccc4c(N5CCOCC5)ccc(c34)C2=O)cc1`, 16.2% (active).
With `CCOC(=O)c1c(C)oc2c1c(C=NCCO)c(O)c1ccccc12` the figure was 4.94%; with `COc1cc(/C=C2/C(=O)NN(c3cccc(F)c3)C2=O)ccc1OC(=O)c1ccco1`, 3.13%.
To `CCN(CC)C(=O)c1ccc(/C=C/c2c[nH]c3ccccc23)[n+](C)c1` belongs 11.1%; to `COc1ncnc2c1N=C1CC(C)(C)CC(N)=C1S2`, 70.2% (active); to `CCOP(=O)(OCC)/C(=N/OC(=O)c1ccc(OC)cc1)C(N)=O`, 11.7% (active).
As for `O=C(NCC1CC1)c1cccc2c1C(=O)c1ccc(N3CCCC3)cc1S2(=O)=O`, the activation is 183% (active).
With `Cc1cc(N2CCCC2)ccc1/C=C1\NC(=S)N(C)C1=O` the figure was 11.3%.
To `CN(CC(=O)NCc1ccco1)S(=O)(=O)c1cccc2cccnc12` belongs 32.8% (active).
